# Experiments:
# [1] = Plasma clearance in Sprague-Dawley rat at 1 mg/kg, iv and 2 mg/kg, po administered via gavage by LC-MS/MS analysis; assay type: ADME, organism-based
# Summary of the method: (§1)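 Male Sprague-Dawley rats, fasted overnight with water ad libitum and fed 4 h after dosing. TFA salt given as a saline solution, either 1 mg/kg iv via femoral-vein cannula (n = 2) or 2 mg/kg po by gavage (n = 3). EDTA blood taken at 5 min (iv only), 15 and 30 min, and 1, 2, 4, 6, 8, 24 and 48 h. Plasma protein-precipitated with acetonitrile and assayed by LC-MS/MS; noncompartmental analysis.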
# [2] = Volume of distribution at steady state in Sprague-Dawley rat at 1 mg/kg, iv and 2 mg/kg, po administered via gavage by LC-MS/MS analysis; assay type: ADME, organism-based; conditions: in vivo, read-out: Vdss; summary of the method: as §1
# [3] = Terminal half life in Sprague-Dawley rat at 1 mg/kg, iv and 2 mg/kg, po administered via gavage by LC-MS/MS analysis; assay type: ADME, organism-based; conditions: in vivo, read-out: beta t1/2 (converted); summary of the method: as §1
# [4] = Cmax in Sprague-Dawley rat at 2 mg/kg, po administered via gavage by LC-MS/MS analysis; assay type: ADME, organism-based; set-up: dose 2 mg/kg, route oral; conditions: in vivo; summary of the method: as §1
# [5] = Tmax in Sprague-Dawley rat at 1 mg/kg, iv and 2 mg/kg, po administered via gavage by LC-MS/MS analysis; assay type: ADME, organism-based; conditions: in vivo; summary of the method: as §1
# [6] = Oral bioavailability in Sprague-Dawley rat at 2 mg/kg administered via gavage by LC-MS/MS analysis; assay type: ADME, organism-based; conditions: in vivo; summary of the method: as §1
# Rattus norvegicus = assay: Dose normalized AUC in Sprague-Dawley rat at 1 mg/kg, iv and 2 mg/kg, po administered via gavage by LC-MS/MS analysis; assay type: ADME, organism-based; conditions: in vivo; summary of the method: as §1
# [7] = Volume of distribution at steady state in beagle dog at 1 mg/kg, iv and 2 mg/kg, po administered via gavage by LC-MS/MS analysis; assay type: ADME, organism-based, Canis lupus familiaris; conditions: in vivo, read-out: Vdss
# Summary of the method: (§2)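 Beagle dogs, fasted overnight with water ad libitum and fed 4 h postdose. TFA salt in saline given 1 mg/kg iv via cephalic vein (n = 2) or 2 mg/kg by gastric gavage (n = 2). EDTA blood drawn at 5 min (iv only), 15 and 30 min, and 1, 2, 4, 6, 8, 24, 30, 48 and 72 h. Acetonitrile-precipitated plasma quantified by LC-MS/MS; parameters derived noncompartmentally.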
# [8] = Cmax in beagle dog at 2 mg/kg, po administered via gavage by LC-MS/MS analysis; assay type: ADME, organism-based, Canis lupus familiaris; set-up: dose 2 mg/kg, route oral; conditions: in vivo; summary of the method: as §2
# [9] = Tmax in beagle dog at 1 mg/kg, iv and 2 mg/kg, po administered via gavage by LC-MS/MS analysis; assay type: ADME, organism-based, Canis lupus familiaris; conditions: in vivo; summary of the method: as §2
# Canis familiaris = assay: Dose normalized AUC in beagle dog at 1 mg/kg, iv and 2 mg/kg, po administered via gavage by LC-MS/MS analysis; assay type: ADME, organism-based, Canis lupus familiaris; conditions: in vivo; summary of the method: as §2
# in vivo [10] = conditions: beagle, dog, plasma, iv, 1 mg/kg
# in vivo [11] = conditions: beagle, dog, po, 2 mg/kg
# in vivo [12] = conditions: beagle, dog
structure (smiles),measurement,setting,value
CS(=O)(=O)n1cc2c(n1)CN([C@H]1CO[C@H](c3cc(F)ccc3F)[C@@H](N)C1)C2.O=C(O)C(F)(F)F,clearance,[1],0.066 L/h/kg
same,Vd,[2],0.8 L/kg
same,half-life,[3],11 h
same,Cmax,[4],9 µM
same,Tmax,[5],1 h
same,bioavailability,[6],100%
same,AUC/dose,Rattus norvegicus,47.8 µM·h/mg/kg
same,Vd,[7],1.3 L/kg
same,Cmax,[8],5.9 µM
same,Tmax,[9],1.3 h
same,AUC/dose,Canis familiaris,54 µM·h/mg/kg
same,clearance,in vivo [10],0.054 L/h/kg
same,bioavailability,in vivo [11],100%
same,half-life,in vivo [12],22 h
